Assay outcomes: PubChem, several laboratories
Apaf1 inhib: human Apaf-1 inhibition. O14727. reconstituted apoptosome caspase-3 activity, DEVD-Rh110 fluorescence. inhibition, % at 20 µM. actives 0.71% (n = 330,000); active = inhibition of at least 40% at 20 µM
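Assay system – apoptosome proteins · Medium – Hepes buffer, pH 7.5 · Also added – cytochrome c with DEVD-Rh110 · Timing – 30 min compound preincubation, 50 min activation, room temperature · Detection – Rh110 fluorescence, excitation 480 nm, emission 540 nm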
TDP2 absorb: TDP2 (human) inhibition, absorbance primary screen | O95551 | recombinant TDP2, T5PNP hydrolysis, p-nitrophenol absorbance 415 nm | inhibition, % at 12.8 µM | actives 0.34% (n = 370,000);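 active = inhibition above the mean of all tested compounds plus 3 SD, set per campaign, cut at about 25% in these data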
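Test system: Human TDP2 enzyme | Reagent: 5 mM T5PNP | Compound dosing: 12.8 µM single point, 1% DMSO | Incubation: Enzyme reaction with compound for 2 h at 37 °C | Technique: p-Nitrophenol epi absorbance | Read-out: % inhibition relative to enzyme-containing and enzyme-free wells | Benchmarks: High control without enzyme, low control DMSO plus TDP2 | Replicates: Singlicate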
GSTO1 inh: blocks human GSTO1 in RBBP9 counter-screen; P78417; recombinant GSTO1, activity-based probe fluorescence polarization; inhibition, % at 5.96 µM; actives 1.1% (n = 300,000);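 active = inhibition above the campaign mean inhibition plus 3 SD, cut at about 35% in these data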
PRMT1 inh: blocks human protein arginine methyltransferase 1 | recombinant PRMT1, activity-based probe fluorescence polarization | actives 1.3% (n = 370,000) | Q99873 | inhibition, % at 2.79 µM;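 active = inhibition above about 21% made by adding two undisclosed values, limit read from the data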
PAD4 FP inh: blocks human protein arginine deiminase 4; Q9UM07; inhibition, % at 6.36 µM; recombinant PAD4, RCA probe fluorescence polarization; actives 0.41% (n = 330,000); AID 485272;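 active = percent inhibition above a cutoff equal to the mean of all tested compounds plus 3 SD, cut at about 15% in these data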
PAD4 confirm: PAD4 (human) inhibition, confirmed | shares compounds with PAD4 FP inh | recombinant PAD4, RCA probe fluorescence polarization | inhibition, % at 6.36 µM | actives 28% (n = 1,200);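 active = mean inhibition across replicates above the hit cutoff set by the earlier primary screen, cut at about 15% in these data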;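 note: inhibitors block active-site labeling by the probe so polarization falls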
Apaf-1 inh conf: confirmation of Apaf-1 inhibitors | actives 25% (n = 1,800) | shares compounds with Apaf1 inhib | inhibition, % at 20 µM | reconstituted apoptosome, caspase-3 DEVD-Rh110 fluorescence;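 active = mean inhibition of at least 40% at 20 µM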
Rh110 quench: interferes with Rh110 fluorescence, flagging false Apaf-1 inhibitors | Rh110 fluorescence interference, quenched caspase reaction | AID 504615 | 1,800 tested, under 10 active | shares compounds with Apaf1 inhib | activation (fluorescence interference), % at 20 µM;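 active = signal rise of 40% or more at 20 µM, treated as a fluorescence artifact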
TDP2 inh conf: human TDP2 inhibition, confirmation; shares compounds with TDP2 absorb; recombinant human TDP2, absorbance read-out; inhibition, % at 12.8 µM; actives 22% (n = 1,100); in the data active = inhibition above about 25%
Of the large screens only hits and unclear results are named; the others gave an inactive call (follow-up assays come after a bar, where shown). Compounds with a hit are over-represented: about 2.6% of the library has one in this group of screens.

Cc1nnc(N/N=C/c2cccc(OCc3ccc(Cl)c(Cl)c3)c2)n1N	Apaf1 inhib 77, TDP2 absorb 62, GSTO1 inh 46, PAD4 FP inh 33 | PAD4 confirm inactive | Apaf-1 inh conf inactive | Rh110 quench inactive | TDP2 inh conf inactive
CC(C)(C)c1ccc(C(=O)N2CCOC23CCCCC3)cc1	none (no result: Apaf1 inhib, GSTO1 inh, PAD4 FP inh)
CC1=CC(C)(C)Nc2ccc(C)cc21	none
CCOc1ccccc1Oc1c(C)oc2c(CN3CCN(CCO)CC3)c(O)ccc2c1=O	none
CC(CCN1CCC(C(O)(c2ccccc2)c2ccccc2)CC1)Oc1cc(F)cc(C#N)c1 (stereo unspecified)	none (no result: Apaf1 inhib, GSTO1 inh, PAD4 FP inh)
Cc1nnc(N/N=C/c2ccccc2C(F)(F)F)n1N	TDP2 absorb 52, PAD4 FP inh 18 | PAD4 confirm inactive | TDP2 inh conf inactive
CN(C(=S)Nc1ccc(SC(F)F)cc1)c1ccc(O)cc1	Apaf1 inhib 70, GSTO1 inh 66, PRMT1 inh 30 | Apaf-1 inh conf inactive | Rh110 quench inactive
O=C(NC1CCCCN(Cc2ccc(Cl)cc2)C1=O)c1cc(-c2ccccc2)no1 (stereo unspecified)	none (no result: Apaf1 inhib, GSTO1 inh, PAD4 FP inh)
Cc1nnc(N/N=C/c2ccco2)n1N	TDP2 absorb 69, GSTO1 inh 38, PAD4 FP inh 23 | PAD4 confirm inactive | TDP2 inh conf inactive
N#CCCn1[nH]c(-c2ccccc2)cc1=O	Apaf1 inhib 72, TDP2 absorb 85, GSTO1 inh 39, PAD4 FP inh 51 | PAD4 confirm inactive | Apaf-1 inh conf inactive | Rh110 quench inactive | TDP2 inh conf inactive
COC(=O)C[C@H]1CC[C@H]2[C@H](COc3ccc(NC(=O)Cc4cccs4)cc3C(=O)N2C)O1	none (no result: Apaf1 inhib, GSTO1 inh, PAD4 FP inh)
CCOc1ccc(N2C(=O)CC(Cc3ccc(Br)cc3)C2=O)cc1 (stereo unspecified)	none
CCCCn1c(NC(=O)c2ccco2)c(S(=O)(=O)c2ccc(C)cc2)c2nc3ccccc3nc21	none (no result: Apaf1 inhib, GSTO1 inh, PAD4 FP inh)
COc1cccc(OC)c1NC(=O)CN1CCN(C)CC1	none
Cc1nnc(N/N=C/c2ccccc2F)n1N	TDP2 absorb 50, PAD4 FP inh 31 | PAD4 confirm inactive | TDP2 inh conf inactive
Cc1cc(C(=O)CSc2nc(N)cc(N)n2)c(C)n1CC1CCCO1 (stereo unspecified)	none (no result: GSTO1 inh)
COc1ccc(-n2c(C)cc(/C=N/Nc3nnc(C)n3N)c2C)cc1	Apaf1 inhib 53, TDP2 absorb 73, GSTO1 inh 46, PAD4 FP inh 36 | PAD4 confirm inactive | Apaf-1 inh conf inactive | Rh110 quench inactive | TDP2 inh conf inactive
C=C/C(C)=C/C[C@H]1C(=C)CCC2[C@](C)(C(=O)O)CCC[C@@]21C (stereo partly specified)	none (no result: TDP2 absorb, PRMT1 inh)
CC(=O)Nc1ccc(S(=O)(=O)N(C)CC(=O)NNc2c(F)c(F)cc(F)c2F)cc1	none (no result: GSTO1 inh)
COc1ccc(-c2c(C#Cc3ccc(N(C)C)cc3)c3ccccc3n2C)cc1	Apaf1 inhib 57 (no result: GSTO1 inh) | Apaf-1 inh conf inactive | Rh110 quench inactive
FC(F)(F)c1cccc(Cn2ccc3ccc(-c4ccc5ccn(Cc6cccc(C(F)(F)F)c6)c5c4)cc32)c1	none (no result: Apaf1 inhib, GSTO1 inh, PAD4 FP inh)
COc1cc(C2C(C#N)=C(C)NC3=C2C(=O)c2ccccc23)cc(OC)c1OC (stereo unspecified)	Apaf1 inhib 54 | Apaf-1 inh conf inactive | Rh110 quench inactive
O=C(NC(=S)Nc1ccc(CN2CCCCC2)cc1)c1cccc(OCc2ccccc2)c1	Apaf1 inhib 43 | Apaf-1 inh conf inactive | Rh110 quench inactive
Cc1nnc(N/N=C/c2cccc(C(F)(F)F)c2)n1N	TDP2 absorb 82, PAD4 FP inh 35 | PAD4 confirm inactive | TDP2 inh conf inactive
CC(C)COCC(CN(Cc1ccccc1)c1ccccc1)N1CCCC1 (stereo unspecified)	Apaf1 inhib 49 | Apaf-1 inh conf inactive | Rh110 quench inactive
O=C(/C=C/c1ccco1)c1cccc([N+](=O)[O-])c1	none (no result: Apaf1 inhib, GSTO1 inh, PAD4 FP inh)
